# Data as given in ChEMBL document CHEMBL4138245, “Design and synthesis of novel quinacrine-[1,3]-thiazinan-4-one hybrids for their anti-breast cancer activity” (Eur J Med Chem, 2018).
# Calls of active or inactive are those of the source. No cut-off for these calls is given here.
# How the values were obtained:
# [1] = system: MDA-MB-231; test: Potency index, ratio of cisplatin IC50 to compound IC50 for antiproliferative activity against human MDA-MB-231 cells; format: functional
# [2] = system: MCF7; test: Antiproliferative activity against human MCF7 cells assessed as compound concentration required to show complete inhibition of cell viability up to 96 hrs by SRB assay; format: functional
# [3] = system: MDA-MB-231; test: Antiproliferative activity against human MDA-MB-231 cells assessed as compound concentration required to show complete inhibition of cell viability up to 96 hrs by SRB assay; format: functional
# [4] = system: MDA-MB-468; test: Antiproliferative activity against human MDA-MB-468 cells assessed as compound concentration required to show complete inhibition of cell viability up to 96 hrs by SRB assay; format: functional
# [5] = system: MCF7; test: Cell cycle arrest in human MCF7 cells assessed as accumulation at S phase at 2 uM after 48 hrs by propidium iodide staining based flow cytometry; format: functional
# Method in brief: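 MCF7, MDA-MB231 and non-cancer 184B5 breast cells exposed to 2 μM for 48 h, then cell-cycle analysis by flow cytometry; duplicates, repeated three times.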
# [6] = system: MDA-MB-231; test: Inhibition of DNA replication in human MDA-MB-231 cells assessed as EdU incorporation at 2 uM pretreated for 48 hrs followed by EdU addition at final 45 mins of 48 hrs incubation time (reference value: 45 to 63%); format: functional; set-up: scale not given: the % may be the effect or the level left
# [7] = system: 184B5; test: Inhibition of DNA replication in human 184B5 cells assessed as EdU incorporation at 2 uM pretreated for 48 hrs followed by EdU addition at final 45 mins of 48 hrs incubation time (reference value: 55%); format: cell-based; set-up: scale not given: the % may be the effect or the level left; conditions: 184b5, 48 h
# [8] = system: MCF7; test: Downregulation of Cyclin-A protein expression in human MCF7 cells at 2 uM after 24 to 72 hrs by Western blot method; format: functional, cell-based
# [9] = molecular target: Serine/threonine-protein kinase mTOR (Homo sapiens) (UniProt P42345); test: Inhibition of mTOR pathway in human MCF7 cells assessed as reduction in S6K phosphorylation at Thr389 residue at 2 uM after 6 hrs by Western blot method; format: cell-based
# [10] = molecular target: Serine/threonine-protein kinase mTOR (Homo sapiens) (UniProt P42345); test: Inhibition of mTOR pathway in human MCF7 cells assessed as reduction in S6K phosphorylation at Thr389 residue at 2 uM after 24 hrs by Western blot method; format: cell-based
# [11] = Selectivity index, ratio of compound concentration for cell killing activity in human MCF10A cells to compound concentration for cell killing activity in human BT20 cells; format: toxicity, cell-based; conditions: MCF10A cells versus BT20 cells, read-out: Selectivity Index
# [12] = Selectivity index, ratio of compound concentration for cell killing activity in human MCF10A cells to compound concentration for cell killing activity in human SK-BR-3 cells; format: toxicity, cell-based; conditions: MCF10A cells versus SK-BR-3 cells, read-out: Selectivity Index
# [13] = Selectivity index, ratio of compound concentration for cell killing activity in human MCF10A cells to compound concentration for cell killing activity in human MDA-MB-231 cells; format: toxicity, cell-based; conditions: MCF10A cells versus MDA-MB-231 cells, read-out: Selectivity Index
# [14] = Selectivity index, ratio of compound concentration for cell killing activity in human MCF10A cells to compound concentration for cell killing activity in human MDA-MB-468 cells; format: toxicity, cell-based; conditions: MCF10A cells versus MDA-MB-468 cells, read-out: Selectivity Index
# [15] = Selectivity index, ratio of compound concentration for cell killing activity in human 184B5 cells to compound concentration for cell killing activity in human MDA-MB-231 cells; format: toxicity, cell-based; conditions: 184B5 cells versus MDA-MB-231 cells, read-out: Selectivity Index
# [16] = Selectivity index, ratio of compound concentration for cell killing activity in human 184B5 cells to compound concentration for cell killing activity in human A549 cells; format: toxicity, cell-based; conditions: 184B5 cells versus A549 cells, read-out: Selectivity Index
compound,measurement,setting,value
COc1ccc2nc3cc(Cl)ccc3c(NCCCN3C(=O)CCSC3c3cccs3)c2c1 (stereo unspecified),Ratio IC50,[1],8.4
same,Activity,[2],1 µM
same,Activity,[3],2 µM
same,Activity,[4],2 µM
same,Activity,[5],Active
same,Activity,[6],10%
same,Activity,[7],52%
same,Activity,[8],Active
same,inhibition,[9],inactive
same,inhibition,[10],Active
same,selectivity ratio,[11],3 to 6
same,selectivity ratio,[12],3 to 6
same,selectivity ratio,[13],3 to 6
same,selectivity ratio,[14],3 to 6
same,selectivity ratio,[15],3 to 6
same,selectivity ratio,[16],3 to 6
